Experimental findings from ChEMBL document CHEMBL1132227, “Low-molecular-weight peptidic and cyclic antagonists of the receptor for the complement factor C5a” (J Med Chem, 1999) are described below.

The target in assay [1] is T1, C5a anaphylatoxin chemotactic receptor 1 (Homo sapiens, UniProt P21730).
T1 sequence (P21730 whole entry): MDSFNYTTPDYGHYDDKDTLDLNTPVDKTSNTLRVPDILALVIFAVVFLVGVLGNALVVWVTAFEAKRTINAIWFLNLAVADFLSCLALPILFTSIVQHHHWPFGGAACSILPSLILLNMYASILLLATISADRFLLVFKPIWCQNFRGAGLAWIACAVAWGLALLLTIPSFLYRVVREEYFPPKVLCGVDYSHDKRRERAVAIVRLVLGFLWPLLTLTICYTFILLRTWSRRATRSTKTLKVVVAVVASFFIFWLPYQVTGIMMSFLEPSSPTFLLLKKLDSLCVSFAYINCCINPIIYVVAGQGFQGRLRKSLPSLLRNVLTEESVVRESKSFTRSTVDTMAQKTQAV
As to the kind of experiment: (§1) Inhibition of binding of [125I]C5a to human polymorphonuclear leukocyte C5a receptor. The method, boiled down: (§2)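 Competition binding on fresh human PMNs (0.2 × 10⁶) with [¹²⁵I]C5a (~50 pM). Buffer: 50 mM HEPES, 1 mM CaCl₂, 5 mM MgCl₂, 0.5% BSA, 0.1% bacitracin, 100 μM PMSF. Incubated 60 min at 4 °C, then filtered, washed and γ-counted. Nonspecific binding defined with 1 mM peptide or 100 nM C5a.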

In assay [2] the target is T1, C5a anaphylatoxin chemotactic receptor 1. Described as §1. The method, boiled down: as §2
This is another data set of the same source.

Assay [3] is filed under the species Homo sapiens. As to the kind of experiment: (§3) Concentration of peptide resulting in 50% inhibition of C5a (100 nM) causing the release of MPO from polymorphonuclear leukocytes. The class given is functional, organism-based. The method, boiled down:
(§4)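 Freshly isolated human PMNs primed with cytochalasin B (10 µg/mL, 10 min, 37 °C). Cells (4 × 10⁶/mL) preincubated 10 min at 37 °C with peptide in Hank's balanced salt solution with 0.1% gelatin. Challenged with C5a (100 nM) for 10 min. Myeloperoxidase read-out: pH 6.8 phosphate buffer, dimethoxybenzidine/H₂O₂, stopped at 20 min with sodium azide. A450 corrected for no-peptide controls.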

The species named for assay [4] is Homo sapiens. The assay is described as §3. The class given is functional, organism-based. The gist of the method: as §4
This is another data set of the same source.

The target in assay [5] is T1, C5a anaphylatoxin chemotactic receptor 1. As to the kind of experiment: (§5) Inhibition of binding of [125I]C5a to human polymorphonuclear leukocyte(PMN) C5a anaphylatoxin chemotactic receptor. The method, boiled down: (§6)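 Competition binding on freshly isolated whole human PMNs (0.2 × 10⁶/well) against ~50 pM [125I]C5a, with unlabeled peptide or recombinant human C5a as competitor. Buffer: 50 mM HEPES, 1 mM CaCl2, 5 mM MgCl2, 0.5% BSA, 0.1% bacitracin, 100 μM PMSF. Incubated 60 min at 4 °C, then filtered, washed once and gamma-counted. Nonspecific binding set with 1 mM peptide or 100 nM C5a.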

The target is the same in assay [6]. The assay is described as §5. The gist of the method: as §6
This is another data set of the same source.

Regarding `CC(C)[C@H](NC(=O)[C@H](CO)NC(=O)[C@H](Cc1c[nH]cn1)NC(=O)[C@H](CCCCN)NC(=O)[C@H](Cc1ccc(O)cc1)NC(=O)[C@@H](N)CCCCN)C(=O)N[C@H](C(=O)N[C@@H](CCCCN)C(=O)N[C@@H](CCCCN)C(=O)NCCCCC(=O)NCC(=O)NCC(=O)NCC(=O)NCC(=O)N[C@@H](Cc1ccccc1)C(=O)N[C@@H](CCCCN)C(=O)N1CCC[C@H]1C(=O)N[C@H](CC1CCCCC1)C(=O)N[C@@H](Cc1c[nH]c2ccccc12)C(=O)N[C@H](CCCNC(=N)N)C(=O)O)C(C)C`, the concentration for half-maximal inhibition (IC50) in assay [1] was more than 0.174 µM; in assay [2] it was 0.2 µM; in the assay listed under Homo sapiens [3], 72.4 nM; in the assay filed under Homo sapiens [4] it was 70 nM.

Consider `CC(=O)N[C@@H](Cc1ccccc1)C(=O)N[C@@H](CCCCN)C(=O)N1CCCC1C(=O)N[C@H](CC1CCCCC1)C(=O)N[C@@H](Cc1c[nH]c2ccccc12)C(=O)N[C@H](CCCN=C(N)N)C(=O)O` (single isomer, unassigned), for which the IC50 was 4.79 µM in assay [1] and 4.8 µM in assay [2].

In the case of `NCCCC[C@H](NC(=O)[C@H](Cc1ccccc1)NC(=O)[C@@H](N)CCCCN)C(=O)N1CCCC1C(=O)N[C@H](CC1CCCCC1)C(=O)N[C@@H](Cc1c[nH]c2ccccc12)C(=O)N[C@H](CCCN=C(N)N)C(=O)O` (single isomer, unassigned), the half-maximal inhibitory concentration (IC50) was 2.63 µM in assay [1], 2.6 µM in assay [2], 269 nM in the assay filed under Homo sapiens [3] and 300 nM in the assay filed under Homo sapiens [4].

Regarding `CC(C)[C@H](NC(=O)[C@H](CO)NC(=O)[C@H](Cc1c[nH]cn1)NC(=O)[C@H](CCCCN)NC(=O)[C@H](Cc1ccc(O)cc1)NC(=O)[C@@H](N)CCCCN)C(=O)N[C@H](C(=O)N[C@@H](CCCCN)C(=O)N[C@@H](CCCCN)C(=O)NCCCCC(=O)N[C@@H](Cc1ccccc1)C(=O)N[C@@H](CCCCN)C(=O)N1CCC[C@H]1C(=O)N[C@H](CC1CCCCC1)C(=O)N[C@@H](Cc1c[nH]c2ccccc12)C(=O)N[C@H](CCCN=C(N)N)C(=O)O)C(C)C`, the IC50 in assay [1] is 1.23 µM; in assay [2], 1.2 µM; in the assay filed under Homo sapiens [3], 245 nM; in the assay filed under Homo sapiens [4] it was 200 nM.

Consider `CC(=O)N[C@@H](Cc1ccccc1)C(=O)N[C@@H](CCCN)C(=O)N1CCCC1C(=O)N[C@H](CC1CCCCC1)C(=O)N[C@@H](Cc1c[nH]c2ccccc12)C(=O)N[C@H](CCCN=C(N)N)C(=O)O` (single isomer, unassigned), for which the 50% inhibitory concentration (IC50) is 0.794 µM in assay [1], 0.8 µM in assay [2], 191 nM in the assay listed under Homo sapiens [3] and 200 nM in the assay filed under Homo sapiens [4].

Consider `NC(N)=NCCC[C@@H](NC(=O)[C@H](Cc1c[nH]c2ccccc12)NC(=O)[C@@H](CC1CCCCC1)NC(=O)C1CCCN1C(=O)[C@H](Cc1c[nH]c2ccccc12)NC(=O)[C@@H](N)Cc1ccccc1)C(=O)O` (single isomer, unassigned), for which the 50% inhibitory concentration (IC50) in assay [5] was 5.9 µM; in assay [6], 5.89 µM; in the assay filed under Homo sapiens [3], 316 nM; in the assay filed under Homo sapiens [4], 300 nM.

In assay [1], `N=C(N)NCCC[C@H]1NC(=O)[C@H](Cc2c[nH]c3ccccc23)NC(=O)[C@@H](CC2CCCCC2)NC(=O)[C@@H]2CCCN2C(=O)[C@H](Cc2c[nH]c3ccccc23)NC(=O)[C@H](Cc2ccccc2)NC1=O` showed a concentration for half-maximal inhibition (IC50) of more than 42.7 µM.

Turning to `C[C@H](N)C(=O)N[C@@H](CCCCN)C(=O)N1CCCC1C(=O)N[C@H](CC1CCCCC1)C(=O)N[C@@H](Cc1c[nH]c2ccccc12)C(=O)N[C@H](CCCN=C(N)N)C(=O)O` (single isomer, unassigned), the IC50 in assay [1] and in assay [2] was more than 1000 µM each time.

Take `NCCCC[C@H](NC(=O)[C@@H](N)Cc1ccccc1)C(=O)N[C@@H](Cc1ccccc1)C(=O)N[C@@H](CCCCN)C(=O)N1CCC[C@H]1C(=O)N[C@H](CC1CCCCC1)C(=O)N[C@@H](Cc1c[nH]c2ccccc12)C(=O)N[C@H](CCCN=C(N)N)C(=O)O`: the IC50 in assay [1] is 4.57 µM; in assay [2] it was 4.6 µM; in the assay listed under Homo sapiens [3], 501 nM; in the assay filed under Homo sapiens [4], 500 nM.

Take `CC(=O)N[C@@H](Cc1ccccc1)C(=O)N[C@@H](CCCCN)C(=O)N1CCCC1C(=O)N[C@H](CC1CCCCC1)C(=O)N[C@@H](CC1c2ccccc2-c2ccccc21)C(=O)N[C@H](CCCN=C(N)N)C(=O)O` (single isomer, unassigned; 16a): the IC50 is more than 51.3 µM in assay [1] and 51 µM in assay [2].

In the case of `C[C@H](NC(=O)[C@@H](N)Cc1ccccc1)C(=O)N1CCCC1C(=O)N[C@H](CC1CCCCC1)C(=O)N[C@@H](Cc1c[nH]c2ccccc12)C(=O)N[C@H](CCCN=C(N)N)C(=O)O` (single isomer, unassigned), the half-maximal inhibitory concentration (IC50) in assay [1] was 9.12 µM; in assay [2], 9 µM; in the assay filed under Homo sapiens [3] it was 3630 nM; in the assay listed under Homo sapiens [4] it was 3700 nM.

As for `CN[C@@H](Cc1ccccc1)C(=O)N[C@@H](CCCCN)C(=O)N1CCCC1C(=O)N[C@H](CC1CCCCC1)C(=O)N[C@@H](Cc1c[nH]c2ccccc12)C(=O)N[C@H](CCCN=C(N)N)C(=O)O` (single isomer, unassigned), the IC50 in the assay listed under Homo sapiens [3] is 107 nM; in the assay listed under Homo sapiens [4], 100 nM.

For the molecule `CCCC[C@H](NC(=O)[C@H](Cc1ccccc1)NC(C)=O)C(=O)N1CCCC1C(=O)N[C@H](CC1CCCCC1)C(=O)N[C@@H](Cc1c[nH]c2ccccc12)C(=O)N[C@H](CCCN=C(N)N)C(=O)O` (single isomer, unassigned), the IC50 in assay [1] is 3.55 µM; in assay [2], 3.6 µM; in the assay listed under Homo sapiens [3], 1410 nM; in the assay filed under Homo sapiens [4], 1400 nM.

Consider `CN1C(=O)[C@@H](CCCN=C(N)N)NC(=O)[C@H](Cc2c[nH]c3ccccc23)NC(=O)[C@@H](CC2CCCCC2)NC(=O)[C@@H]2CCCN2C(=O)[C@H](Cc2c[nH]c3ccccc23)NC(=O)[C@@H]1Cc1ccccc1`, for which the IC50 in assay [1] is 2.95 µM; in assay [2] it was 3 µM; in the assay filed under Homo sapiens [3], 1510 nM; in the assay listed under Homo sapiens [4], 2100 nM.

For the molecule `CN[C@@H](Cc1ccccc1)C(=O)N[C@@H](CCCCN)C(=O)N1CCCC1C(=O)N[C@H](CC1CCCCC1)C(=O)N[C@@H](Cc1c[nH]c2ccccc12)C(=O)N[C@@H](CCCN=C(N)N)C(=O)O` (single isomer, unassigned), the IC50 was 1950 nM in the assay listed under Homo sapiens [3] and 2000 nM in the assay listed under Homo sapiens [4].

Regarding `NCCCC[C@H](NC(=O)[C@@H](N)Cc1ccccc1)C(=O)N1CCCC1C(=O)N[C@H](CC1CCCCC1)C(=O)N[C@@H](Cc1c[nH]c2ccccc12)C(=O)N[C@H](CCCN=C(N)N)C(=O)O` (single isomer, unassigned), the half-inhibitory concentration (IC50) in assay [1] was 1.95 µM; in assay [2], 2 µM; in the assay filed under Homo sapiens [3] it was 6760 nM; in the assay listed under Homo sapiens [4], 6800 nM.

With `CC(=O)N[C@@H](Cc1ccccc1)C(=O)N[C@@H](CCCCN)C(=O)N1CCCC1C(=O)N[C@H](CC1CCCCC1)C(=O)N[C@@H](CC1c2ccccc2-c2ccccc21)C(=O)N[C@H](CCCN=C(N)N)C(=O)O` (single isomer, unassigned; 16b), the figures for the IC50 in assay [1] and in assay [2] were more than 115 µM and 116 µM, respectively.
